Results: the RNAGym collection of RNA variant scans (doi:10.1038/s41586-018-0170-7)

B1: tRNA (parent)
chain: GUUCCGUUGGCGUAAUGGUAACGCGUCUCCCUCCUAAGGAGAAGACUGCGGGUUCGAGUCCCGUACGGAACG

Variants of: B1
Assay: yeast fitness, log relative to wild type (ln ratio); higher = fitter; tRNA-Arg(CCU), competitive growth, 37 C, 1 M NaCl
Summary of the method: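 Variants were counted by 125 bp paired-end Illumina sequencing after pools of a combinatorial tRNA-Arg(CCU) library, held on a HIS3 centromeric plasmid in BY4742 lacking the chromosomal gene, grew ~6.5 generations (~26.5 h) in SC-HIS 1M NaCl at 37 °C. Each genotype's fitness is the natural log of its generations relative to the wild type's. Generations were OD-scaled log2 output/input frequencies, inverse-variance weighted over replicates.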
With U2C G6A A70U C71U the “yeast fitness (ln)” value was -0.0821.
In the case of U2C G6A C27U A43C C66U, the “yeast fitness (ln)” value is reported as -0.179.
For U2C G6A C27U A43C C71U, the “yeast fitness (ln)” value was -0.209.
In the case of U2C G6A C27U C66U A69G A70U C71U, the “yeast fitness (ln)” value is reported as -0.386.
In the case of U2C G6U A43C C46U C71U, the “yeast fitness (ln)” value is reported as -0.125.
For U2C G6U A43C, the “yeast fitness (ln)” value was -0.0574.
For U2C G6U A43C C46U C66U A69G A70G C71U, the “yeast fitness (ln)” value was -0.169.
For U2C G6A C27U A43C A70U C71U, the “yeast fitness (ln)” value was -0.243.
In the case of U2C G6U A43C C46U C66A A69G A70G C71U, the “yeast fitness (ln)” value is reported as -0.00753.
With U2C G6A A43C C66U A70U C71U the “yeast fitness (ln)” value was -0.305.
In the case of U2C G6A A43C C46U C66U A69G A70U C71U, the “yeast fitness (ln)” value is reported as -0.319.
With U2C G6U A43C C46U C66U A69G A70G the “yeast fitness (ln)” value was -0.262.
For U2C G6U A43C C46U C66U A69G A70U, the “yeast fitness (ln)” value was -0.211.
With U2C G6A C27U C46U C66A A70G C71U the “yeast fitness (ln)” value was -0.228.
With U2C G6A C27U C66U A70U C71U the “yeast fitness (ln)” value was -0.212.
For U2C G6A A43C C46U C66U A69G A70G C71U, the “yeast fitness (ln)” value was -0.0188.
For U2C C71U, the “yeast fitness (ln)” value was -0.101.
For U2C G6A C27U A43C C66U A69G A70G C71U, the “yeast fitness (ln)” value was -0.293.
In the case of U2C C66A A70G, the “yeast fitness (ln)” value is reported as -0.11.
For U2C C66A A70U, the “yeast fitness (ln)” value was -0.0514.
With U2C G6A C27U A43C C66U A70U C71U the “yeast fitness (ln)” value was -0.309.
With U2C G6U A43C C66A A69G A70G C71U the “yeast fitness (ln)” value was -0.0618.
In the case of U2C C46U C66A A70G C71U, the “yeast fitness (ln)” value is reported as -0.168.
For U2C G6A A43C C46U C66U A69G A70U, the “yeast fitness (ln)” value was -0.3.
For U2C G6A A43C C46U C66U A69G A70G, the “yeast fitness (ln)” value was -0.00874.
In the case of U2C G6U A43C A70G, the “yeast fitness (ln)” value is reported as -0.188.
With U2C G6U A43C A70U the “yeast fitness (ln)” value was -0.118.
In the case of U2C G6A C27U A43C A69G C71U, the “yeast fitness (ln)” value is reported as -0.29.
For U2C G6A C27U A69G A70G C71U, the “yeast fitness (ln)” value was -0.216.
For U2C G6A C27U A43C A70G C71U, the “yeast fitness (ln)” value was -0.156.
In the case of U2C G6U A43C C66U A69G A70U C71U, the “yeast fitness (ln)” value is reported as -0.479.
With U2C G6A C66A A70G the “yeast fitness (ln)” value was -0.0699.
For U2C G6A C66A A70U, the “yeast fitness (ln)” value was -0.094.
With U2C G6A C27U A43C A69G A70U C71U the “yeast fitness (ln)” value was -0.384.
In the case of U2C G6A A43C, the “yeast fitness (ln)” value is reported as -0.0449.
For U2C C46U A70U, the “yeast fitness (ln)” value was 0.0104.
For U2C C46U A70G, the “yeast fitness (ln)” value was 0.000328.
For U2C G6U A43C C66U A69G A70U, the “yeast fitness (ln)” value was -0.231.
In the case of U2C G6U A43C C66U A69G A70G, the “yeast fitness (ln)” value is reported as -0.31.
In the case of U2C G6A A43C C46U C66U A69G C71U, the “yeast fitness (ln)” value is reported as -0.332.
For U2C G6A C27U C66U C71U, the “yeast fitness (ln)” value was -0.161.
In the case of U2C G6A C27U A43C C46U C66U A69G C71U, the “yeast fitness (ln)” value is reported as -0.281.
With U2C G6A A43C C46U C71U the “yeast fitness (ln)” value was -0.0721.
In the case of U2C G6U A43C C46U C66A A69G A70G, the “yeast fitness (ln)” value is reported as -0.0147.
With U2C G6U A43C C46U C66A A69G A70U the “yeast fitness (ln)” value was -0.162.
For U2C G6U A43C C66U A70G C71U, the “yeast fitness (ln)” value was -0.172.
With U2C G6A C27U A43C A69G A70G the “yeast fitness (ln)” value was -0.211.
In the case of U2C G6A C27U A43C A69G A70U, the “yeast fitness (ln)” value is reported as -0.215.
In the case of U2C G6A C27U A43C, the “yeast fitness (ln)” value is reported as -0.0322.
With U2C G6A C27U C46U C66U A70G the “yeast fitness (ln)” value was -0.0278.
In the case of U2C G6A C27U C46U C66U A70U, the “yeast fitness (ln)” value is reported as -0.112.
In the case of U2C G6A C27U A43C C66U A69G A70U C71U, the “yeast fitness (ln)” value is reported as -0.351.
With U2C C46U C66A A69G A70G C71U the “yeast fitness (ln)” value was -0.128.
With U2C C66U A70G the “yeast fitness (ln)” value was -0.00448.
In the case of U2C C66U A70U, the “yeast fitness (ln)” value is reported as -0.0706.
For U2C G6A A70G, the “yeast fitness (ln)” value was -0.0119.
In the case of U2C G6A A70U, the “yeast fitness (ln)” value is reported as -0.0455.
With U2C G6A C46U C66U A70U C71U the “yeast fitness (ln)” value was -0.183.
For U2C G6A A43C C66U A70U, the “yeast fitness (ln)” value was -0.06.
With U2C G6A A43C C66U A70G the “yeast fitness (ln)” value was -0.0213.
For U2C G6A C27U A43C C46U C66A A70G C71U, the “yeast fitness (ln)” value was -0.0721.
With U2C G6U A43C C46U C66A A70G C71U the “yeast fitness (ln)” value was 0.00139.
For U2C G6A C27U A43C C46U C66A A70U C71U, the “yeast fitness (ln)” value was -0.268.
For U2C G6A C27U A70U C71U, the “yeast fitness (ln)” value was -0.141.
In the case of U2C C46U C66A A70U C71U, the “yeast fitness (ln)” value is reported as -0.0668.
For U2C G6A A43C C46U C66A A70U C71U, the “yeast fitness (ln)” value was -0.0318.
In the case of U2C G6A C27U A43C C66U C71U, the “yeast fitness (ln)” value is reported as -0.148.
With U2C G6A C27U C46U C66A A69G A70U C71U the “yeast fitness (ln)” value was -0.384.
In the case of U2C G6A C27U C66A A69G A70G C71U, the “yeast fitness (ln)” value is reported as -0.0666.
For U2C G6A C27U C46U C66A A70U, the “yeast fitness (ln)” value was -0.0453.
For U2C G6A C27U C46U C66A A70G, the “yeast fitness (ln)” value was -0.0252.
With U2C C46U A69G A70U C71U the “yeast fitness (ln)” value was -0.169.
In the case of U2C G6A C66U A69G, the “yeast fitness (ln)” value is reported as -0.271.
For U2C C46U, the “yeast fitness (ln)” value was 0.0244.
With U2C G6A C46U C66U A69G the “yeast fitness (ln)” value was -0.293.
With U2C G6A C27U C46U C66A A70U C71U the “yeast fitness (ln)” value was -0.172.
With U2C G6A C27U A43C C46U C66U A69G A70U C71U the “yeast fitness (ln)” value was -0.32.
In the case of U2C G6U A43C A69G C71U, the “yeast fitness (ln)” value is reported as -0.255.
With U2C G6A C27U A43C C46U C66U A70G C71U the “yeast fitness (ln)” value was -0.0215.
For U2C G6U A43C C66A A70G C71U, the “yeast fitness (ln)” value was -0.0145.
For U2C G6A C46U C66A A70U C71U, the “yeast fitness (ln)” value was -0.0695.
In the case of U2C G6U A43C C46U A70G C71U, the “yeast fitness (ln)” value is reported as -0.278.
For U2C G6A C27U A43C A70U, the “yeast fitness (ln)” value was -0.108.
In the case of U2C G6A C27U A43C A70G, the “yeast fitness (ln)” value is reported as -0.153.
